The RNAGym collection of RNA variant scans (doi:10.1126/science.aae0568)
This sample holds only a part of the variants without activity.

B1: tRNA (parent)
chain: GUUCCGUUGGCGUAAUGGUAACGCGUCUCCCUCCUAAGGAGAAGACUGCGGGUUCGAGUCCCGUACGGAACG

Variants of: B1
Experiment: yeast fitness relative to wild type (ratio to wild type); higher = fitter; tRNA-Arg(CCU), competitive growth, 37 C, YPD
Outline: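 Variants of the tRNA-Arg(CCU) gene were chemically synthesised with a 3% per-site mutation rate across 69 sites and placed at the native genomic locus in Saccharomyces cerevisiae. Six parallel replicates of the pooled strains were competed in YPD at 37°C for 24 hours, and gene amplicons from the start and end populations were read by 100-nucleotide paired-end sequencing. Darwinian fitness relative to wild type was derived from changes in genotype frequencies. Genotypes required ≥ 100 starting reads, and estimates < 0.5 were set to 0.5.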

| Variant | yeast fitness |
| --- | --- |
| GUUCCGUUGGUGUAAUGGUAGCGCGUCUCCCUCCUAAGGAGAAGACUGCGGGUUCGAGUCCCGCACGGAACG | 0.945 |
| GUUCCGUUGGUGUAAUGGUAUCGCGUCUCCCUCCUAAGGAGAAGACUGCGGGUUCGAGUCCCGUACGGAACG | 1.02 |
| GUUCCGUUGGUGUAAUGGUAUCGCGUCUCCCUCCUAAGGAGACGACUGCGGGUUCGAGUCCCGUACGCAACG | ≤ 0.5 |
| GUUCCGUUGGUGUAAUGGUAUCGCGUCUCCCUCCUAAGGAGAAGACUGCGGGUUCGAGUCCCGUACGGCACG | 0.772 |
| GUUCCGUUGGUGUAAUGGUAUCGCGUAUCCCUCCUAAGGAGAAGACUGCGGGUUCGAGUCCCGUACGGAACG | 0.576 |
| GUUCCGUUGGUGUAAUGGUAUCGCGUAUCCCUCAUUAGGAGAAGACCGCGGGUUCGAGUCCCGUACGGAACG | ≤ 0.5 |
| GUUCCGUUGGUGUAAUGGUAUCGCGUCUCCCUCCUAAGCAGAAGACUGCGGGUUUGAGUCCCGUACGGAACG | ≤ 0.5 |
| GUUCCGUUGGUGUAAUGGUAUCGCGUCUCCCUCCUAAGGAGAAGACUGCCGGUUCGAGUCCCGUACGGAACG | 0.788 |
| GUUCCGUUGGUGUAAUGGUAUCGCGUCUCCCUCCUAAGGAGAAGACUGCGGGUUCGAGUCCCGUACGCAACG | 0.69 |
| GUUCCGUUGGUGUAAUGGUAACGCGUCUCCCUCCUCAGGAGAAGACUGCGGGUUCGAGUCCCGUACGGAACG | 0.641 |
| GUUCCGUUGGUGUAAUGGUAACGCGUCUCCCUCCUCAGGAGAAGAGUGCGGGUUCGAGUCCCGUACGGAACG | ≤ 0.5 |
| GUUCCGUUGGUGUAAUGGUAACGCGUCUCCCUCCUGAGGAGAAGACUGCGGGUUCGAGUCCCGUACGGAGCG | 0.672 |
| GUUCCGUUGGUGUAAUGGUAACGCGUCUCCCUCCUGAGGAGAAGAUUGCGGGUUCGAGUCCCGUACGGAACG | 0.77 |
| GUUCCGUUGGUGUAAUGGUAACGCGUCUCCCUCCUGAGGAGAAGAUUGCGGGUUCAAGUCCCGUACGGAACG | ≤ 0.5 |
| GUUCCGUUGGUGUAAUGGUAACGCGUCUCCCUCCUGAGGAGAAAAUUGCGGGUUCGAGUCCCGUACGGAACG | 0.993 |
| GUUCCGUUGGUGUAAUGGUAACGCGUCUCCCUCCUGAGGAGAAGACUCCGGGUUCGAGUCCCGUCCGGAACG | 0.675 |
| GUUCCGUUGGUGUAAUGGUAACGCGUCUCCCUCCUUAGGAGAAGACUGCGGGUUCGAGUCCCGUACGGAACG | 0.606 |
| GUUCCGUUGGUGUAAUGGUAACGCGUCUCCCUCCUUAGGAGACGACUGCGGGUUCGGGUCCCGUACGGAACG | 1.1 |
| GUUCCGUUGGUGUAAUGGUAACGCGUCUCCCUCCUUAGGAGAAGACUGCGGGUUCGAGUACCGUACGGAACG | ≤ 0.5 |
| GUUCCGUUGGUGUAAUGGUAACGCGUCUCCCUCCUUAGGAGAAGACUGCGGGUUCGAAUCCCGUACCGAACG | ≤ 0.5 |
| GUUCCGUUGGUGUAAUGGUAACGCGUCUCCCUCCUACGGAGAAGAGUGCGGGUUCGAGUUACGUACGGAACG | 0.536 |
| GUUCCGUUGGUGUAAUGGUAACGCGUCUCCCUCCUACGGAGAAGACUGCGGGUUCGAGUCCCGUAUGGAACG | 0.611 |
| GUUCCGUUGGUGUAAUGGUAACGCGUCUCCCUCCUACGGAGAAGACUGCGGGUUCAAGUCCCGUACGGAACG | ≤ 0.5 |
| GUUCCGUUGGUGUAAUGGUAACGCGUCUCCCUCCUAGGGAGAAGACUGCGGGUUCGGGUCCCGUACGGACCG | ≤ 0.5 |
| GUUCCGUUGGUGUAAUGGUAACGCGUCUCCCUCCUAUAGAGAAGACUGCGGGUUCGAGUCCCGUACGGAACG | ≤ 0.5 |

| Variant | yeast fitness |
| --- | --- |
| GUUCCGUUGGUGUAAUGGUAACGCGUCUCCCUCCUAAGGCGAAGACUGCGAGUUCGAGUCUCGUACGGCACG | ≤ 0.5 |
| GUUCCGUUGGUGUAAUGGUAACGCGUCUCCCUCCUAAGGCGAAGACUGCGGGUUCGAGUCCCGUACGAAACG | 0.733 |
| GUUCCGUUGGUGUAAUGGUAACGCGUCUCCCUCCUAAGGCGAAGACUGCGGGAUCGAGUCCCGUACGGAACG | 0.586 |
| GUUCCGUUGGUGUAAUGGUAACGCGUCUCCCUCCUAAGGCGAAGACUGCGGGAUCGAGUCCCGUACGGCUCG | ≤ 0.5 |
| GUUCCGUUGGUGUAAUGGUAACGCGUCUCCCUCCUAAGGGGAAGACUGCGGGUUCGAGUCCCGUACGGAACG | 0.866 |
| GUUCCGUUGGUGUAAUGGUAACGCGUCUCCCUCCUAAGGGGAAGACUGCGGGUUCGAGUCGCGUACGGAACG | ≤ 0.5 |
| GUUCCGUUGGUGUAAUGGUAACGCGUCUCCCUCCUAAGGUGAAGAAUGCGGGUUCGAGUCCCGUACGGAACG | 0.74 |
| GUUCCGUUGGUGUAAUGGUAACGCGUCUCCCUCCUAAGGUGAAGAUUGCGGGUUCGAGUCCCGUACGGAACG | 0.637 |
| GUUCCGUUGGUGUAAUGGUAACGCGUCUCCCUCCUAAGGUGAAGACUGCGGGUUCGAGUCCCGUACAGAACG | ≤ 0.5 |
| GUUCCGUUGGUGUAAUGGUAACGCGUCUCCCUCCUAAGGAGCAGACUGCGGGUUCGAGUCCCGUACGGUACG | 0.773 |
| GUUCCGUUGGUGUAAUGGUAACGCGUCUCCCUCCUAAGGAGCAGACUGGGGGUUCGAGUCCCGUACGGAACG | ≤ 0.5 |
| GUUCCGUUGGUGUAAUGGUAACGCGUCUCCCUCCUAAGGAGGAGACUGCGGGUUCGAGUACCGUACGGAACG | ≤ 0.5 |
| GUUCCGUUGGUGUAAUGGUAACGCGUCUCCCUCCUAAGGAGUAGACUGCGGGUUCGAGUCCCGUACGGAACG | 0.897 |
| GUUCCGUUGGUGUAAUGGUAACGCGUCUCCCUCCUAAGGAGUGGACUGCGGCUUCGAGUGCCGUACGGAACG | ≤ 0.5 |
| GUUCCGUUGGUGUAAUGGUAACGCGUCUCCCUCCUAAGGAGACGACUGCGGGUUCGAGUCCCGUACGGAACG | 0.686 |
| GUUCCGUUGGUGUAAUGGUAACGCGUCUCCCUCCUAAGGAGACGACUGCGGGUUCGAGUCCCGUACGAAACG | 0.545 |
| GUUCCGUUGGUGUAAUGGUAACGCGUCUCCCUCCUAAGGAGAGGACUGCGGGUUCGUGUCCCGUACGGAACG | 0.568 |
| GUUCCGUUGGUGUAAUGGUAACGCGUCUCCCUCCUAAGGAGAUGACUGCGGGUUCGAGUCCCGUACGGAACG | 0.907 |
| GUUCCGUUGGUGUAAUGGUAACGCGUCUCCCUCCUAAGGAGAUGACUGCGGGUUCGAGUCCCGUACGGAUCG | 0.764 |
| GUUCCGUUGGUGUAAUGGUAACGCGUCUCCCUCCUAAGGAGAUGACUGCGGGUUCGAGUCCCGUAUGGAACG | 0.555 |
| GUUCCGUUGGUGUAAUGGUAACGCGUCUCCCUCCUAAGGAGAAGCCUGUGGGUUCGAGUCCCGUACGGAACG | 0.765 |
| GUUCCGUUGGUGUAAUGGUAACGCGUCUCCCUCCUAAGGAGAAGCCUGCGGGUUCGAGCCCCGUACGGAACG | ≤ 0.5 |
| GUUCCGUUGGUGUAAUGGUAACGCGUCUCCCUCCUAAGGAGAAGGCUGAGGGUUCGAGUCCCGUACGGAACG | 0.567 |
| GUUCCGUUGGUGUAAUGGUAACGCGUCUCCCUCCUAAGGAGAAGUCUGCGGGUUCGACUCCCGUACGGCACG | ≤ 0.5 |
| GUUCCGUUGGUGUAAUGGUAACGCGUCUCCCUCCUAAGGAGAAGACUGCGGGUUCGUGUCCCGUACGGAACG | 0.677 |

| Variant | yeast fitness |
| --- | --- |
| GUUCCGUUGGUGUAAUGGUAACGCGUCUCCCUCCUAAGGAGAAGACUGCGGGUUCGUGUCCCGUUCGGAACG | 0.653 |
| GUUCCGUUGGUGUAAUGGUAACGCGUCUCCCUCCUAAGGAGAAGACUGCGGGUUCGUGUCCCGUACGGUACG | 0.613 |
| GUUCCGUUGGUGUAAUGGUAACGCGUCUCCCUCCUAAGGAGAAGACUGCGGGUUCGUGUCCCGUACGGACCG | 0.512 |
| GUUCCGUUGGUGUAAUGGUAACGCGUCUCCCUCCUAAGGAGAAGACUGCGGGUUCGAGUCCCGUUCCGAACG | ≤ 0.5 |
| GUUCCGUUGGUGUAAUGGUAACGCGUCUCCCUCCUAAGGAGAAGACUGCGGGUUCGAGUCCCGUACGGAGCG | 0.978 |
| GUUCCGUUGGUGUAAUGGUAAAGCGUCUCCCUCCUAAGGAGAAGACUGCGGGUUCGAGUCCCGUACGGAACG | 0.882 |
| GUUCCGUUGGUGUAAUGGUAAAGCGUCUGCCUUCUAAGGAGAAGACUGCGGGUUCGUGUCCCGUACGGAUCG | ≤ 0.5 |
| GUUCCGUUGGUGUAAUGGUAAAGCGUCUCCUUCCUAAGGAGAAGACUGCGGGUUCGAGUCCCGUACGCAACG | ≤ 0.5 |
| GUUCCGUUGGUGUAAUGGUAAGGCGUCUGCCUCCUAAGGAAAAGACUGCGGGUUCGAGUCCCGUACGGAACG | ≤ 0.5 |
| GUUCCGUUGGUGUAAUGGUAAGGCGUCUCUCUCCUAAGGAGAAGACUGCGGGUCCGAGUCCCGUACGGAACG | ≤ 0.5 |
| GUUCCGUUGGUGUAAUGGUAAGGCGUCUCCCUCAUAAGGAGAAGACUGUGGGUUCGAGUCCCGUACGGAACG | ≤ 0.5 |
| GUUCCGUUGGUGUAAUGGUAAGGCGUCUCCCUCCUAAGGAGAAGACUGCGGCUUCCAGUCCCGUACGGAACG | ≤ 0.5 |
| GUUCCGUUGGUGUAAUGGUAAGGCGUCACCGUCCUAAGGAGAAGACUGCGGGUUAGAGUCCCGUACGCAACG | ≤ 0.5 |
| GUUCCGUUGGUGUAAUGGUAAGGCGUCUCCCUCCUAAGGAGAAGACCGCGGGGUCGAGUCCCGUACGGAACG | ≤ 0.5 |
| GUUCCGUUGGUGUAAUGGUAAGGCGUCUCCCUCCUAAGGAGAAGACUGCGGGUUCGAGCCCCGUACGGAACG | 0.575 |
| GUUCCGUUGGUGUAAUGGUAAUGCGUCUCCCUCCUAAGGAGAAGACUGCGGGUUCGAGUCCCGUACGGAGCG | 0.644 |
| GUUCCGUUGGUGUAAUGGUAAUGCGUCUCCCUCCUAAGGAGAAGACUGCGGGUUCGAGUCCCGUAUGGAACG | 0.517 |
| GUUCCGUUGGUGUAAUGGUAAUGCGUCUCCCUCCUAAAGAGAAGACUGCGGGUCCGAGUCCCGUACGGAACG | ≤ 0.5 |
| GUUCCGUUGGUGUAAUGGUAAUGCGUCUCCCUCCUAAGGAGAACACUGCGGGUUCGAGUCCCGUACGGAACG | 0.553 |
| GUUCCGUUGGUGUAAUGGUAAUGCGUCUCCCUCCUAAGGAGAACACUGCGGGUUCGAGUCCCGGACGGAACG | 0.534 |
| GUUCCGUUGGUGUAAUGGUAAUGCGUCUCCCUCCUAAGGAGAAGACUGCGGGUCCGAGUCCCGUACGGAACG | 0.639 |
| GUUCCGUUGGUGUAAUGGUAACGAGUCUCCCUCCUAAGGAGAAGACUGCGGGUUCGAGUCCCGUACGGAACG | 0.606 |
| GUUCCGUUGGUGUAAUGGUAACGAGUCUCCCUCCUAAGGAGAGGACUGCGGGUUCGAGUCCAGUACGGAACG | ≤ 0.5 |
| GUUCCGUUGGUGUAAUGGUAACGGGUCUCCCUCCUAAGGAGAAGACUGCGGGUUCGAGUCCCGUACGGAGCG | 0.649 |
| GUUCCGUUGGUGUAAUGGUAACGGGUGUCCCUCCUUACGAGAAGACUGCGGGUUCGAGUGCCGUAAGGAACG | ≤ 0.5 |
